Tests used:
Malassezia pachydermatis [1] = experiment: Antimicrobial activity against Malassezia pachydermatis after 48 to 72 hrs by two fold dilution method; type: functional
Outline: (§1)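 Yeast was grown in Sabouraud dextrose broth at 28 °C for 48 h and tested per CLSI reference methods. Two-fold serial dilutions from 1000 to 7.81 µg/mL, compound in DMSO (2%), in 96-well plates, incubated 48–72 h at 28 °C. MIC was the lowest concentration with no visible fungal growth. Ketoconazole was the positive control.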

Klebsiella pneumoniae [2] = experiment: Bactericidal activity against Klebsiella pneumoniae MTCC 109 after 24 hrs by two fold dilution method; type: functional; settings: MTCC 109, 24 h
Outline: (§2)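 Tubes held 5 mL MHB with two-fold dilutions from 1000 to 7.81 µg/mL and were inoculated with 5 × 10^5 to 1 × 10^6 cells in 0.1 mL MHB, incubated without shaking. Turbidity was checked at 20 h, tubes vortexed and re-incubated 4 h.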

Staphylococcus aureus [3] = experiment: Antimicrobial activity against […] Staphylococcus aureus MTCC 96 at 1 mg/disc after 24 hrs by disc diffusion assay; type: functional
Outline: (§3)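 Disc diffusion on Mueller Hinton agar. Inoculum was grown in MHB for 24 h at 37 °C, swabbed onto the plates and dried for 10 min. Discs with 1 mg compound were left 30 min at room temperature for diffusion, then incubated at 37 °C for 24 h. Inhibition zone was read in mm; run twice. Solvent was the negative control, streptomycin the positive control.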

Candida albicans [4] = experiment: Fungicidal activity against Candida albicans MTCC 227 after 48 to 72 hrs by two fold dilution method; type: functional
Bacillus subtilis [5] = experiment: Bactericidal activity against Bacillus subtilis MTCC 441 after 24 hrs by two fold dilution method; type: functional; settings: MTCC 441, 24 h; outline: as §2
Bacillus subtilis [6] = experiment: Antimicrobial activity against Bacillus subtilis MTCC 441 after 24 hrs by two fold dilution method; type: functional; settings: MTCC 441, 24 h
Outline: (§4)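 Broth two-fold serial dilution in 96-well plates from 1000 to 7.81 µg/mL, compound in DMSO (2%). Inoculum was grown in MHB for 24 h at 37 °C; plates were incubated 24 h at 37 °C. 5 µL of broth was spotted onto MHA; MIC was the lowest concentration with no visible growth on agar. Streptomycin was the positive control.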

Proteus vulgaris [7] = experiment: Antimicrobial activity against Proteus vulgaris MTCC 1771 after 24 hrs by two fold dilution method; type: functional; settings: MTCC 1771, 24 h; outline: as §4
[8] = tested on: Salmonella enterica subsp. enterica serovar Paratyphi B; experiment: Antimicrobial activity against Salmonella paratyphi B at 1 mg/disc after 24 hrs by disc diffusion assay; type: functional; outline: as §3
Salmonella typhimurium [9] = experiment: Antimicrobial activity against Salmonella typhimurium MTCC 1251 at 1 mg/disc after 24 hrs by disc diffusion assay; type: functional, Salmonella enterica subsp. enterica serovar Typhimurium; outline: as §3
Staphylococcus aureus [10] = experiment: Bactericidal activity against methicillin-resistant Staphylococcus aureus MTCC 96 after 24 hrs by two fold dilution method; type: functional; settings: MTCC 96, 24 h; outline: as §2
Salmonella typhimurium [11] = experiment: Bactericidal activity against Salmonella typhimurium MTCC 1251 after 24 hrs by two fold dilution method; type: functional, Salmonella enterica subsp. enterica serovar Typhimurium; settings: Salmonella enterica, MTCC 1251, 24 h; outline: as §2
Micrococcus luteus [12] = experiment: Antimicrobial activity against Micrococcus luteus MTCC 106 at 1 mg/disc after 24 hrs by disc diffusion assay; type: functional; outline: as §3
Proteus vulgaris [13] = experiment: Antimicrobial activity against Proteus vulgaris MTCC 1771 at 1 mg/disc after 24 hrs by disc diffusion assay; type: functional; outline: as §3
Staphylococcus aureus [14] = experiment: Bactericidal activity against Staphylococcus aureus MTCC 96 after 24 hrs by two fold dilution method; type: functional; settings: MTCC 96, 24 h; outline: as §2
Malassezia pachydermatis [15] = experiment: Fungicidal activity against Malassezia pachydermatis after 48 to 72 hrs by two fold dilution method; type: functional
Klebsiella pneumoniae [16] = experiment: Antimicrobial activity against Klebsiella pneumoniae MTCC 109 at 1 mg/disc after 24 hrs by disc diffusion assay; type: functional; outline: as §3
Pseudomonas aeruginosa [17] = experiment: Bactericidal activity against Pseudomonas aeruginosa MTCC 741 after 24 hrs by two fold dilution method; type: functional; settings: MTCC 741, 24 h; outline: as §2
Shigella flexneri [18] = experiment: Antimicrobial activity against Shigella flexneri MTCC 1457 after 24 hrs by two fold dilution method; type: functional; settings: MTCC 1457, 24 h; outline: as §4
Salmonella typhimurium [19] = experiment: Antimicrobial activity against Salmonella typhimurium MTCC 1251 after 24 hrs by two fold dilution method; type: functional, Salmonella enterica subsp. enterica serovar Typhimurium; settings: Salmonella enterica, MTCC 1251, 24 h; outline: as §4
Pseudomonas aeruginosa [20] = experiment: Antimicrobial activity against Pseudomonas aeruginosa MTCC 741 after 24 hrs by two fold dilution method; type: functional; settings: MTCC 741, 24 h; outline: as §4
Candida albicans [21] = experiment: Antimicrobial activity against Candida albicans MTCC 227 after 48 to 72 hrs by two fold dilution method; type: functional; outline: as §1
Pseudomonas aeruginosa [22] = experiment: Antimicrobial activity against Pseudomonas aeruginosa MTCC 741 at 1 mg/disc after 24 hrs by disc diffusion assay; type: functional; outline: as §3
[23] = tested on: Salmonella enterica subsp. enterica serovar Paratyphi B; experiment: Bactericidal activity against Salmonella paratyphi B after 24 hrs by two fold dilution method; type: functional; outline: as §2
Malassezia pachydermatis [24] = experiment: Antimicrobial activity against Malassezia pachydermatis at 1 mg/disc after 24 hrs by disc diffusion assay; type: functional
Shigella flexneri [25] = experiment: Bactericidal activity against Shigella flexneri MTCC 1457 after 24 hrs by two fold dilution method; type: functional; settings: MTCC 1457, 24 h; outline: as §2
Klebsiella pneumoniae [26] = experiment: Antimicrobial activity against Klebsiella pneumoniae MTCC 109 after 24 hrs by two fold dilution method; type: functional; settings: MTCC 109, 24 h; outline: as §4
Proteus vulgaris [27] = experiment: Bactericidal activity against Proteus vulgaris MTCC 1771 after 24 hrs by two fold dilution method; type: functional; settings: MTCC 1771, 24 h; outline: as §2
Staphylococcus aureus [28] = experiment: Antimicrobial activity against Staphylococcus aureus MTCC 96 after 24 hrs by two fold dilution method; type: functional; settings: MTCC 96, 24 h; outline: as §4
[29] = tested on: Salmonella enterica subsp. enterica serovar Paratyphi B; experiment: Antimicrobial activity against Salmonella paratyphi B after 24 hrs by two fold dilution method; type: functional; outline: as §4
Micrococcus luteus [30] = experiment: Bactericidal activity against Micrococcus luteus MTCC 106 after 24 hrs by two fold dilution method; type: functional; settings: MTCC 106, 24 h; outline: as §2
Klebsiella aerogenes [31] = experiment: Antimicrobial activity against Enterobacter aerogenes MTCC 111 at 1 mg/disc after 24 hrs by disc diffusion assay; type: functional; outline: as §3
Staphylococcus aureus [32] = experiment: Antimicrobial activity against methicillin-resistant Staphylococcus aureus MTCC 96 after 24 hrs by two fold dilution method; type: functional; settings: MTCC 96, 24 h; outline: as §4
Staphylococcus aureus [33] = experiment: Antimicrobial activity against Staphylococcus aureus MTCC 96 at 1 mg/disc after 24 hrs by disc diffusion assay; type: functional; outline: as §3
Candida albicans [34] = experiment: Antimicrobial activity against Candida albicans MTCC 227 at 1 mg/disc after 24 hrs by disc diffusion assay; type: functional
Micrococcus luteus [35] = experiment: Antimicrobial activity against Micrococcus luteus MTCC 106 after 24 hrs by two fold dilution method; type: functional; settings: MTCC 106, 24 h; outline: as §4
Klebsiella aerogenes [36] = experiment: Bactericidal activity against Enterobacter aerogenes MTCC 111 after 24 hrs by two fold dilution method; type: functional; settings: MTCC 111, 24 h; outline: as §2
Klebsiella aerogenes [37] = experiment: Antimicrobial activity against Enterobacter aerogenes MTCC 111 after 24 hrs by two fold dilution method; type: functional; settings: MTCC 111, 24 h; outline: as §4
Shigella flexneri [38] = experiment: Antimicrobial activity against Shigella flexneri MTCC 1457 at 1 mg/disc after 24 hrs by disc diffusion assay; type: functional; outline: as §3
Bacillus subtilis [39] = experiment: Antimicrobial activity against Bacillus subtilis MTCC 441 at 1 mg/disc after 24 hrs by disc diffusion assay; type: functional; outline: as §3

In the case of CC(C)C[C@@H](C)N[C@@H](C)[C@H](O)c1ccccc1.Cl, the MIC (Malassezia pachydermatis [1]) is reported as 62.5 µg/mL, the MBC (Klebsiella pneumoniae [2]) is reported as 62.5 µg/mL and the “inhibition zone (IZ)” value (Staphylococcus aureus [3]) is reported as 16 mm. For the same compound, the MFC (Candida albicans [4]) was 62.5 µg/mL, the MBC (Bacillus subtilis [5]) was 250 µg/mL and the MIC (Bacillus subtilis [6]) was 125 µg/mL. The MIC (Proteus vulgaris [7]) was 125 µg/mL, the “inhibition zone (IZ)” value [8] was 13 mm and the “inhibition zone (IZ)” value (Salmonella typhimurium [9]) was 14 mm. For the same compound, the MBC (Staphylococcus aureus [10]) was 125 µg/mL, the MBC (Salmonella typhimurium [11]) was 250 µg/mL and the “inhibition zone (IZ)” value (Micrococcus luteus [12]) was 16 mm. The “inhibition zone (IZ)” value (Proteus vulgaris [13]) was 15 mm, the MBC (Staphylococcus aureus [14]) was 125 µg/mL and the MFC (Malassezia pachydermatis [15]) was 62.5 µg/mL. For the same compound, the “inhibition zone (IZ)” value (Klebsiella pneumoniae [16]) was 16 mm, the MBC (Pseudomonas aeruginosa [17]) was 125 µg/mL and the MIC (Shigella flexneri [18]) was 125 µg/mL. For the same compound, the MIC (Salmonella typhimurium [19]) was 125 µg/mL, the MIC (Pseudomonas aeruginosa [20]) was 62.5 µg/mL and the MIC (Candida albicans [21]) was 62.5 µg/mL. The “inhibition zone (IZ)” value (Pseudomonas aeruginosa [22]) was 17 mm, the MBC [23] was 250 µg/mL and the “inhibition zone (IZ)” value (Malassezia pachydermatis [24]) was 16 mm. The MBC (Shigella flexneri [25]) was 250 µg/mL, the MIC (Klebsiella pneumoniae [26]) was 62.5 µg/mL and the MBC (Proteus vulgaris [27]) was 250 µg/mL. It also gave an MIC (Staphylococcus aureus [28]) of 62.5 µg/mL, an MIC [29] of 125 µg/mL and an MBC (Micrococcus luteus [30]) of 62.5 µg/mL. The “inhibition zone (IZ)” value (Klebsiella aerogenes [31]) was 14 mm, the MIC (Staphylococcus aureus [32]) was 62.5 µg/mL and the “inhibition zone (IZ)” value (Staphylococcus aureus [33]) was 17 mm. The “inhibition zone (IZ)” value (Candida albicans [34]) was 17 mm, the MIC (Micrococcus luteus [35]) was 62.5 µg/mL and the MBC (Klebsiella aerogenes [36]) was 125 µg/mL. For the same compound, the MIC (Klebsiella aerogenes [37]) was 125 µg/mL, the “inhibition zone (IZ)” value (Shigella flexneri [38]) was 15 mm and the “inhibition zone (IZ)” value (Bacillus subtilis [39]) was 15 mm.

CC(C)C[C@H](C)N[C@H](C)[C@@H](O)c1ccccc1.Cl was tested, and the MIC (Malassezia pachydermatis [1]) was 250 µg/mL, the MBC (Klebsiella pneumoniae [2]) was 250 µg/mL and the “inhibition zone (IZ)” value (Staphylococcus aureus [3]) was 15 mm. The MFC (Candida albicans [4]) was 250 µg/mL, the MBC (Bacillus subtilis [5]) was 250 µg/mL and the MIC (Bacillus subtilis [6]) was 250 µg/mL. For the same compound, the MIC (Proteus vulgaris [7]) was 125 µg/mL, the “inhibition zone (IZ)” value [8] was 10 mm and the “inhibition zone (IZ)” value (Salmonella typhimurium [9]) was 10 mm. For the same compound, the MBC (Staphylococcus aureus [10]) was 250 µg/mL, the MBC (Salmonella typhimurium [11]) was 500 µg/mL and the “inhibition zone (IZ)” value (Micrococcus luteus [12]) was 13 mm. For the same compound, the “inhibition zone (IZ)” value (Proteus vulgaris [13]) was 14 mm, the MBC (Staphylococcus aureus [14]) was 250 µg/mL and the MFC (Malassezia pachydermatis [15]) was 250 µg/mL. The “inhibition zone (IZ)” value (Klebsiella pneumoniae [16]) was 13 mm, the MBC (Pseudomonas aeruginosa [17]) was 500 µg/mL and the MIC (Shigella flexneri [18]) was 250 µg/mL. For the same compound, the MIC (Salmonella typhimurium [19]) was 500 µg/mL, the MIC (Pseudomonas aeruginosa [20]) was 250 µg/mL and the MIC (Candida albicans [21]) was 250 µg/mL. The “inhibition zone (IZ)” value (Pseudomonas aeruginosa [22]) was 11 mm, the MBC [23] was 500 µg/mL and the “inhibition zone (IZ)” value (Malassezia pachydermatis [24]) was 12 mm. The MBC (Shigella flexneri [25]) was 500 µg/mL, the MIC (Klebsiella pneumoniae [26]) was 250 µg/mL and the MBC (Proteus vulgaris [27]) was 125 µg/mL. It also gave an MIC (Staphylococcus aureus [28]) of 250 µg/mL, an MIC [29] of 250 µg/mL and an MBC (Micrococcus luteus [30]) of 500 µg/mL. For the same compound, the “inhibition zone (IZ)” value (Klebsiella aerogenes [31]) was 12 mm, the MIC (Staphylococcus aureus [32]) was 125 µg/mL and the “inhibition zone (IZ)” value (Staphylococcus aureus [33]) was 13 mm. For the same compound, the “inhibition zone (IZ)” value (Candida albicans [34]) was 13 mm, the MIC (Micrococcus luteus [35]) was 250 µg/mL and the MBC (Klebsiella aerogenes [36]) was 250 µg/mL. The MIC (Klebsiella aerogenes [37]) was 250 µg/mL, the “inhibition zone (IZ)” value (Shigella flexneri [38]) was 10 mm and the “inhibition zone (IZ)” value (Bacillus subtilis [39]) was 12 mm.

From ChEMBL document CHEMBL3352188, “Synthesis, antimicrobial and molecular docking studies of enantiomerically pure N-alkylated β-amino alcohols from phenylpropanolamines” (2014)
